# Results: article PMC6543826 (Bioorganic chemistry, 2018)
# Where two headings read alike, the source gives them in different places.
# Legend:
# HS 578 T = assay: NCI-60 SRB screen, Breast cancer; type: cell-based
# Method in brief: (§1)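 Five-dose NCI-60 protocol (DTP, NCI). Absorbance was read at time zero (Tz), for untreated control (C) and at five compound levels (Ti), with SRB protein-stain end point read spectrophotometrically. GI50 from [(Ti−Tz)/(C−Tz)]×100 = 50; TGI from Ti = Tz; LC50 from [(Ti−Tz)/Tz]×100 = −50. A parameter not reached is given as greater than the highest concentration tested.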
# NCI/ADR-RES = assay: NCI-60 SRB screen, Ovarian cancer; type: cell-based
# Method in brief: as §1
# A375 cells = assay: anchorage dependent colony formation assay; type: cell-based, human; conditions: A375, 10–14 days
# Method in brief: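 1000 A375 cells per 60 mm plate adhered for 24 h, then were treated with various test compound doses for 10–14 days. Plates were PBS-washed and fixed in 4% paraformaldehyde (15 min, room temperature). They were stained with 0.2% crystal violet in 20% methanol for 10 min, water-washed and imaged under microscope.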
# [1] = test system: NCI-60 panel of tumor cell lines; assay: cells; conditions: Homo sapiens
# MDA-MB-231/ATCC = assay: NCI-60 SRB screen, Breast cancer; type: cell-based
# Method in brief: as §1
# TK-10 = assay: NCI-60 SRB screen, Renal cancer; type: cell-based
# Method in brief: as §1
# 786–0 = assay: NCI-60 SRB screen, Renal cancer; type: cell-based
# Method in brief: as §1
# UACC-257 = assay: NCI-60 SRB screen, Melanoma; type: cell-based
# Method in brief: as §1
# COLO 205 = assay: NCI-60 SRB screen, Colon cancer; type: cell-based
# Method in brief: as §1
# ERK2 = ERK2 (Rattus norvegicus, UniProt P63086); assay: steady-state kinetic experiments, ERK2 with varied Mg-ATP; type: biochemical; conditions: versus ATP, double reciprocal plot
# Method in brief: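 Activated rat ERK2 was run in the radiometric kinase buffer with 50 μM His-Ets-1. Mg-ATP was varied (10–2000 μM) at several fixed test compound concentrations (0–54 μM). Initial rates were taken from product-versus-time plots. Mechanism was assessed from a double-reciprocal plot of 1/V0 versus 1/[Mg-ATP].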
# Sequence of ERK2 (P63086 whole entry): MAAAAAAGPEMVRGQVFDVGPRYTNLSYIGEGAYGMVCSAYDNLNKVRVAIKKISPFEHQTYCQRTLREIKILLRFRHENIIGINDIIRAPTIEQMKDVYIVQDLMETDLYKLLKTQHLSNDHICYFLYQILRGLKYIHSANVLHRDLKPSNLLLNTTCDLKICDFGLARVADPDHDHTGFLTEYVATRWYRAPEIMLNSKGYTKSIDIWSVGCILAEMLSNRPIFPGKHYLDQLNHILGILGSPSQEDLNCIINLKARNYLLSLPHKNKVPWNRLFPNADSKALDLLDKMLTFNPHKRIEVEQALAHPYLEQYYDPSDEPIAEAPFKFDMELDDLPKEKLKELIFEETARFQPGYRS
structure (smiles),measurement,setting,value
"O=C1c2ccccc2C(=O)c2c1oc1c2c(=O)[nH]c2ccc(Cl)cc21 [3b, 2-Chloronaphtho[2′,3′:4,5]furo[3,2-c]quinoline-6,7,12(5H)-trione]",TGI,"HS 578 T; HS 578 T, five-dose",1.38 µM
same,GI50,"HS 578 T; Homo sapiens, Hs-578T",0.26 µM
same,CC50,"HS 578 T; Homo sapiens, Hs-578T, read-out: LC50",> 100 µM
same,GI50,NCI/ADR-RES; Homo sapiens,0.35 µM
same,CC50,"NCI/ADR-RES; Homo sapiens, read-out: LC50",34.7 µM
same,TGI,NCI/ADR-RES; five-dose,1.78 µM
same,concentration at which inhibition of colony forming ability starts,A375 cells,10 µM
same,GI50,"[1]; read-out: GI50, average across all cell lines tested",0.24 µM
same,GI50,"[1]; read-out: GI50 values, range over all cell lines",0.14 to 10.5 µM
same,CC50,"[1]; read-out: LC50, average",7.58 µM
same,GI50,"MDA-MB-231/ATCC; Homo sapiens, MDA-MB-231",0.17 µM
same,CC50,"MDA-MB-231/ATCC; Homo sapiens, MDA-MB-231, read-out: LC50",2.82 µM
same,TGI,"MDA-MB-231/ATCC; MDA-MB-231/ATCC, five-dose",0.51 µM
same,GI50,"TK-10; Homo sapiens, TK-10",0.38 µM
same,CC50,"TK-10; Homo sapiens, TK-10, read-out: LC50",6.03 µM
same,TGI,"TK-10; TK-10, five-dose",1.10 µM
same,TGI,"786–0; 786–0, five-dose",0.54 µM
same,GI50,"786–0; Homo sapiens, 786-0",0.22 µM
same,CC50,"786–0; Homo sapiens, 786-0, read-out: LC50",2.45 µM
same,GI50,"UACC-257; Homo sapiens, UACC-257",1.32 µM
same,CC50,"UACC-257; Homo sapiens, UACC-257, read-out: LC50",8.51 µM
same,TGI,"UACC-257; UACC-257, five-dose",3.39 µM
same,TGI,"COLO 205; COLO 205, five-dose",27.54 µM
same,GI50,"COLO 205; Homo sapiens, COLO 205",10.5 µM
same,CC50,"COLO 205; Homo sapiens, COLO 205, read-out: LC50",72.4 µM
"O=C1C(Cl)=C(c2c(O)c3c(=O)n(-c4ccccc4)c4ccccc4c3oc2=O)C(=O)c2ccccc21 [compound 6, 3-(3-Chloro-1,4-dioxo-1,4-dihydronaphthalen-2-yl)-4-hydroxy-6-phenyl-2H-pyrano[3,2-c]quinoline-2,5(6H)-dione]",concentration at which inhibition of colony forming ability starts,A375 cells,2.5 µM
same,mechanism of ERK2 inhibition,ERK2,competitive inhibition
